Compounds with a hit are over-represented: about 5.8% of the library has one in this group of screens.
T cruzi growth-1 = T. cruzi proliferation inhibition. AID 624255. T. cruzi beta-gal in NIH3T3, GalScreen luminescence, 90 h. inhibition, % at 8.34 µM. hit rate 5.9% among 77,000;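 active = mean inhibition above about 93%, with at least 55% of replicates each passing it, limit read from the data, passing the limit was not always enough; inconclusive = only one of those two conditions holds; inactive = neither condition holds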
KDM4C inh = inhibitors of human demethylase GASC-1 KDM4C | Q9H3R0 | GST-KDM4C 2-372, H3K9me3 peptide, LANCE TR-FRET | inhibition, % at 12.5 µM | hit rate 0.15% among 96,000 | AID 720574;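 active = mean replicate inhibition above about 25%, with at least 55% of replicates also reaching it, limit read from the data, passing the limit was not always enough; inconclusive = only one of those two conditions met; inactive = neither condition met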
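Assay system: GST-GASC-1 enzyme fragment 2-372 | Amount: 10 nM enzyme | Medium: HEPES buffer, pH 7.5, plus ascorbate | Reagent: H3K9me3 peptide substrate, Fe(II), 2-oxoglutarate | Doses: Single-point compound screen | Incubation: 30 min demethylation and 1 h detection at room temperature | Measured by: LANCE TR-FRET, excitation 340 nm, emissions 618 and 671 nm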
Pf Dd2 growth = P. falciparum Dd2 growth inhibition; SYBR Green, 72 h; hits give low values; activity change, % at 10 µM; hit rate 2.3% among 94,000; in the data active = activity change below about -80%; inconclusive = no clear call, values can overlap the other calls
IDH1 R132H inh = blocks human IDH1 R132H reductase activity | O75874 | diaphorase/resazurin fluorescence, 60 min | inhibition, % at 10 µM | hit rate 0.18% among 70,000 | AID 624101; in the data active = inhibition above about 34%; inconclusive = no clear call, values can overlap the other calls; inactive = below about 11%;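 note: 0% = DMSO and 100% = no enzyme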
Target sequence (O75874 whole entry R132H): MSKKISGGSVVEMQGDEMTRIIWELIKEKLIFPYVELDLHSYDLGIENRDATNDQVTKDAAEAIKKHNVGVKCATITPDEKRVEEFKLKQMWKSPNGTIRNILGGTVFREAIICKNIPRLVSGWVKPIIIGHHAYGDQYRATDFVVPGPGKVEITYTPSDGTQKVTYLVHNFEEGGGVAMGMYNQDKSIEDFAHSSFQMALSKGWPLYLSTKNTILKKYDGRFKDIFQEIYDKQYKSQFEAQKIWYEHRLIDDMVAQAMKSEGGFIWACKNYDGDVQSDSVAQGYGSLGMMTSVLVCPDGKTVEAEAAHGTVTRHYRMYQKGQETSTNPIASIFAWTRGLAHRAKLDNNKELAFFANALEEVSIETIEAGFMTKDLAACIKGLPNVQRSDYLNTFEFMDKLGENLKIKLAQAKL
T cruzi growth-2 = blocks T. cruzi growth in NIH3T3 host cells. shares compounds with T cruzi growth-1. T. cruzi beta-gal in NIH3T3, GalScreen luminescence, 90 h. inhibition, % at 8.35 µM. hit rate 72% among 5,600. AID 651739;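 active = mean replicate inhibition above about 95% and at least 55% of replicates individually reaching it, limit read from the data; inconclusive = only one of the two criteria is met; inactive = neither criterion is met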
T cruzi growth-3 = blocks T. cruzi growth in NIH3T3 host cells; shares compounds with T cruzi growth-1; T. cruzi beta-gal in NIH3T3, GalScreen luminescence, 90 h; inhibition, % at 2.09 µM; hit rate 21% among 5,600;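 active = mean inhibition above about 95%, with at least 55% of replicates also reaching it, limit read from the data; inconclusive = meets just one of the two conditions; inactive = meets neither condition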;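 note: plate controls were neutral control median for no effect and positive control median for full effect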
3T3 cytotox = NIH/3T3 (mouse) viability loss. shares compounds with T cruzi growth-1. hit rate 14% among 5,600. cytotoxicity (signal decrease), % at 8.35 µM. NIH/3T3 viability, CellTiter-Glo ATP luminescence, 90 h;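 active = mean signal decrease across replicates above about 35% based on untreated-well scatter, with enough replicates individually passing, limit read from the data; inconclusive = no rule stated though some were filed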;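 note: 0% = median of neutral control wells and 100% = median of positive control wells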
3T3 cytotox 2 = kills mouse NIH/3T3 fibroblasts; shares compounds with T cruzi growth-1; NIH/3T3 viability, CellTiter-Glo ATP luminescence, 90 h; inhibition, % at 24.9 µM; hit rate 56% among 5,600; AID 651744;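 active = mean loss of cell viability signal at or above a set limit, and enough replicates individually reaching it; inconclusive = meets only the mean limit or only the replicate share; inactive = meets neither condition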;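 note: 0% = median of neutral control wells and 100% = median of positive control wells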
Numbers without * were called inactive.

Cc1ccc(S(=O)(=O)N(C)C[C@@H]2Oc3ncc(C#Cc4ccc(C(F)(F)F)cc4)cc3C(=O)N([C@H](C)CO)C[C@@H]2C)cc1 was read as T cruzi growth-1 inconclusive, KDM4C inh -4, Pf Dd2 growth -45, IDH1 R132H inh 0, T cruzi growth-2 89, T cruzi growth-3 112*, 3T3 cytotox 34 and 3T3 cytotox 2 39*.
`O=S(=O)(c1cccs1)N1CCCCN2[C@H](CO)[C@H](c3ccc(-c4ccccc4)cc3)[C@@H]2C1` gave T cruzi growth-1 inconclusive, KDM4C inh -2, Pf Dd2 growth 46, T cruzi growth-2 107*, T cruzi growth-3 81, 3T3 cytotox 15 and 3T3 cytotox 2 2.
`COc1ccc(C(=O)CC2(O)C(=O)N(Cc3ccc(C)cc3)c3ccc(Cl)cc32)cc1[N+](=O)[O-]` (stereo not given) gave IDH1 R132H inh -1.
`COc1ccc(S(=O)(=O)NCCc2ccc(OC)c(OC)c2)cc1Cl` gave IDH1 R132H inh 0.
Cc1ccc(-c2nnc3c4ccccc4c(C)nn23)cc1S(=O)(=O)NC1CCCCC1 was read as IDH1 R132H inh 0.
`Cn1c(SCC(=O)c2ccc(Cl)cc2)nnc1-c1ccccc1O` gave IDH1 R132H inh 0.
CCCC#Cc1ccc([C@H]2[C@@H](CO)N3CCCCN(CC4CCOCC4)C[C@H]23)cc1 was read as T cruzi growth-1 124*, KDM4C inh 0, Pf Dd2 growth -53, T cruzi growth-2 93, T cruzi growth-3 78, 3T3 cytotox 30 and 3T3 cytotox 2 101*.
For O=C(CSc1nc(O)cc(=O)[nH]1)Nc1cc(Cl)cc(Cl)c1 the results were IDH1 R132H inh 0.
COC(=O)c1cccc(NC(=O)CSc2nc(-c3ccc(C)cc3)cc(C(F)(F)F)n2)c1 was read as IDH1 R132H inh 0.
C[C@@H]1CCCCO[C@H](CN(C)S(=O)(=O)c2ccc(F)cc2)[C@@H](C)CN([C@H](C)CO)C(=O)c2cc(NC(=O)Nc3ccc(F)cc3)ccc2O1 was read as T cruzi growth-1 49, KDM4C inh -1, Pf Dd2 growth -31 and IDH1 R132H inh -1.
Screening C[C@@H]1CN([C@H](C)CO)C(=O)c2cccc(NC(=O)Nc3ccc4c(c3)OCO4)c2O[C@@H]1CN(C)Cc1ccc(Cl)c(Cl)c1 returned T cruzi growth-1 112, KDM4C inh 0 and Pf Dd2 growth -22.
Screening C[C@@H]1CCCCO[C@H](CN(C)S(=O)(=O)c2cccs2)[C@H](C)CN([C@H](C)CO)C(=O)c2cc(NC(=O)Nc3ccc(F)cc3)ccc2O1 returned T cruzi growth-1 inconclusive, KDM4C inh -4, Pf Dd2 growth -85*, T cruzi growth-2 113*, T cruzi growth-3 100*, 3T3 cytotox -16 and 3T3 cytotox 2 12.
`C[C@@H]1CN([C@@H](C)CO)C(=O)c2cccc(NC(=O)C3CC3)c2O[C@@H]1CN(C)Cc1ccc(C(=O)Nc2ccccc2N)cc1` gave T cruzi growth-1 76, KDM4C inh 3 and Pf Dd2 growth -14.
For Cc1ccc(S(=O)(=O)Nc2ccc3c(c2)C(=O)N([C@@H](C)CO)C[C@H](C)[C@H](CN(C)C(=O)Nc2cccc4ccccc24)OCCCC[C@@H](C)O3)cc1 the results were T cruzi growth-1 69, KDM4C inh -2 and Pf Dd2 growth inconclusive.
`O=C(CC1CC1)N1CC[C@@H]2[C@H]1c1cc(-c3ccc(F)cc3)ccc1N[C@@H]2CO` gave T cruzi growth-1 103*, KDM4C inh 0, Pf Dd2 growth 6, T cruzi growth-2 102*, T cruzi growth-3 101*, 3T3 cytotox -8 and 3T3 cytotox 2 82*.
For C[C@@H]1CN([C@H](C)CO)C(=O)c2cccc(NC(=O)Nc3ccccc3)c2O[C@@H]1CN(C)Cc1ccc(C(=O)O)cc1 the results were KDM4C inh 0 and Pf Dd2 growth 10.
Screening C[C@H]1CCCCO[C@H](CN(C)C(=O)Nc2cccc3ccccc23)[C@@H](C)CN([C@@H](C)CO)C(=O)c2cc(NC(=O)Cc3ccccc3)ccc2O1 returned T cruzi growth-1 97*, KDM4C inh -3, Pf Dd2 growth -84*, IDH1 R132H inh 2, T cruzi growth-2 104*, T cruzi growth-3 118*, 3T3 cytotox 22 and 3T3 cytotox 2 24*.
Screening COc1cc(NC(=O)COc2ccc(I)cc2)c(C(=O)O)cc1OC returned IDH1 R132H inh 0.
O=C(c1ccccn1)N1CC[C@@H]2[C@H]1c1cc(-c3ccc(F)cc3)ccc1N[C@@H]2CO was read as T cruzi growth-1 105*, KDM4C inh -2, Pf Dd2 growth 16, T cruzi growth-2 107*, T cruzi growth-3 63, 3T3 cytotox 15 and 3T3 cytotox 2 30*.
Screening COc1ccccc1NC(=O)Cn1cnc2scc(-c3cccc([N+](=O)[O-])c3)c2c1=O returned IDH1 R132H inh 0.
`C[C@@H]1CN([C@H](C)CO)S(=O)(=O)c2ccc(C#Cc3ccccc3F)cc2O[C@H]1CN(C)C(=O)Cc1ccccc1` gave T cruzi growth-1 122*, KDM4C inh -1, Pf Dd2 growth -70, IDH1 R132H inh 0, T cruzi growth-2 103*, T cruzi growth-3 94, 3T3 cytotox 29 and 3T3 cytotox 2 104*.
C[C@@H]1CN([C@H](C)CO)C(=O)c2cc(NS(=O)(=O)c3ccc(Cl)cc3)ccc2O[C@@H]1CN(C)Cc1ccc(C(F)(F)F)cc1 was read as T cruzi growth-1 128*, KDM4C inh -3, Pf Dd2 growth 11, IDH1 R132H inh 1, T cruzi growth-2 inconclusive, T cruzi growth-3 3, 3T3 cytotox 94* and 3T3 cytotox 2 103*.
`CO[C@H](CN(C)C(=O)Nc1ccc(Cl)cc1)[C@H](C)CN(Cc1ccccc1Cl)[C@@H](C)CO` gave T cruzi growth-1 114*, KDM4C inh -1, Pf Dd2 growth -51, IDH1 R132H inh 0, T cruzi growth-2 103*, T cruzi growth-3 99*, 3T3 cytotox 42* and 3T3 cytotox 2 49*.
Screening O=C(N/N=C/c1ccc(F)cc1)c1ccccc1O returned IDH1 R132H inh 0.
For COc1cccc(-c2ccc([C@@H]3[C@@H](CO)N4CCCCN(S(=O)(=O)c5cccs5)C[C@@H]34)cc2)c1 the results were T cruzi growth-1 97*, KDM4C inh -2, Pf Dd2 growth 35, T cruzi growth-2 60, T cruzi growth-3 -3, 3T3 cytotox 21 and 3T3 cytotox 2 25*.
`COc1ccc(S(=O)(=O)N(C)C[C@H]2Oc3cc(-c4ccccc4OC)ccc3S(=O)(=O)N([C@H](C)CO)C[C@H]2C)cc1` gave T cruzi growth-1 123*, KDM4C inh -3, Pf Dd2 growth -62, IDH1 R132H inh 2, T cruzi growth-2 99*, T cruzi growth-3 58, 3T3 cytotox 21 and 3T3 cytotox 2 37*.
